Results on four molecules are retold here after paper PMC11491786 (Zoological Research, 2024).

The test system of series [1] is mouse peritoneal macrophages. Description: Cytotoxicity assay. Conditions: 12.5 to 200 μg/mL, 8 h, CCK8. The format is cell-based. An outline of the steps:
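Peritoneal macrophages were elicited in mice with i.p. 3% thioglycollate broth and collected by PBS lavage after 3 days. Cells were cultured in RPMI1640 at 37°C, 5% CO2, seeded at 1×10^6 cells/well and allowed 12 h to adhere. Test compound (12.5–200 µg/mL, plus 0) was added for 8 h, then CCK-8 for 3 h and OD450 read. Viability is expressed as % of control; n=8–12.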

A further series relates to male C57BL/6 J mice. Nature of the series: Bleeding assay. The format is in vivo, mouse. Summed up: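 Dosing 15 min before cutting: test compound at 0.5 or 2 mg/kg i.v., 0.9% saline (control) or heparin sodium 2 500 U/kg (reference). Mice were male C57BL/6J, 6 weeks old, 18–20 g, n=6–7. Tail cut 2 mm from the tip and immersed in sterile saline at 37°C. Bleeding time recorded until blood flow stopped.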

Another series deals with mouse splenocytes. Nature of the series: Cytotoxicity assay. The format is cell-based. Conditions: 12.5 to 200 μg/mL, 8 h, CCK8. Summed up: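 Mouse splenocytes were prepared by crushing fresh spleens in PBS and passing them through a 200-mesh sieve. Cells were cultured in RPMI1640 at 37°C, 5% CO2, seeded at 2×10^5 cells/well and given 12 h to settle. Test compound (12.5–200 µg/mL, plus 0) was added for 8 h, followed by CCK-8 for 3 h and an OD450 read. Viability is reported as % of control; n=8–12.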

In series [2] the target is T1, FXIIa (Homo sapiens, UniProt P00748).
T1 sequence (P00748 373-615 limits assumed): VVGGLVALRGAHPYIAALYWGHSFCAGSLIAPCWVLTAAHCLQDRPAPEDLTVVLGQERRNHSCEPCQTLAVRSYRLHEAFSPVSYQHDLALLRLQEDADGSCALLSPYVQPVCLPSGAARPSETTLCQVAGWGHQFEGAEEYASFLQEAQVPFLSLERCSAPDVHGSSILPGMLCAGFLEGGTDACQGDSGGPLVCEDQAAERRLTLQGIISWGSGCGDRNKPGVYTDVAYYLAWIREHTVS
T1 sequence (P00748 20-372 partner limits assumed): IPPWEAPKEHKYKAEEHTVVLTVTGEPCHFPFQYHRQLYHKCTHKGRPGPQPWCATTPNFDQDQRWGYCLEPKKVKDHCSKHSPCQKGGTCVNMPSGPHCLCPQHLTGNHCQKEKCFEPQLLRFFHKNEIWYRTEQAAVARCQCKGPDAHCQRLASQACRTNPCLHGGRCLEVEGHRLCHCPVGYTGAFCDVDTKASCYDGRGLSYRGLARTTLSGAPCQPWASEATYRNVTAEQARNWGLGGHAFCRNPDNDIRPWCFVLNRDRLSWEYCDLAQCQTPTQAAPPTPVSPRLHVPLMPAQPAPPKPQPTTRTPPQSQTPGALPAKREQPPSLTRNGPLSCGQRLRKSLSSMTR
Description: Chromogenic assay, FXIIa. The format is biochemical.

The next series deals with erythrocytes. Nature of the series: Hemolysis assay. The series is classed as cell-based, human. The note with it: up to 200 μg/mL (285 μmol/L), 30 min, 37 °C, PBS pH 7.2, 540 nm. Summed up: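 Human blood was centrifuged for 10 min at 3 500 r/min and 25°C. The erythrocytes were resuspended in PBS (0.01 mol/L, pH 7.2) and exposed to test compound (12.5–200 µg/mL, plus 0) or 0.1% Triton X-100 (positive control) for 30 min at 37°C. Samples were spun 5 min at 3 500 r/min and the supernatant A540 read; n=2–3.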

The subject of another series is HEK 293T cells. Nature of the series: Cytotoxicity assay. The format is cell-based, human. Conditions: 12.5 to 200 μg/mL, 8 h, CCK8. An outline of the steps:
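HEK 293T cells were grown in DMEM/F-12 with 10% FBS and 1% penicillin-streptomycin at 37°C, 5% CO2. They were seeded at 3×10^4 cells/well and allowed 12 h to adhere. Test compound (12.5–200 µg/mL, plus 0) was added for 8 h. CCK-8 was then added for 3 h and OD450 read. Viability is given as % of untreated control; n=8–12.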

Series [3] addresses T2, PK (Homo sapiens, UniProt P03952). Nature of the series: SPR, PK over LE6-coupled chip. The series is classed as binding. In general terms: In SPR one partner is held on a chip, and binding of the other changes the refractive index at the surface.
The target in series [4] is T1, FXIIa. Description: SPR, FXIIa over LE6-coupled chip. The format is binding. The note with it: read-out: Kd (dissociation rate constant).
For series [5], the target named is T2, PK. Description: Chromogenic assay, PK. The format is biochemical.
Target sequence in this assay (P03952 391-638 limits assumed): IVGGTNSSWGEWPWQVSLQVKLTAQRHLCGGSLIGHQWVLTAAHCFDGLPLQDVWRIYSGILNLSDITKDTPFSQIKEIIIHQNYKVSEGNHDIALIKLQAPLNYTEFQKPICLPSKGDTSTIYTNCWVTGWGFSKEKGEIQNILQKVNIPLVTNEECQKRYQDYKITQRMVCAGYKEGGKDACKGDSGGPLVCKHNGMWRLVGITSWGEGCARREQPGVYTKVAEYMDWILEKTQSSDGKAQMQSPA
Target sequence in this assay (P03952 20-390 partner limits assumed): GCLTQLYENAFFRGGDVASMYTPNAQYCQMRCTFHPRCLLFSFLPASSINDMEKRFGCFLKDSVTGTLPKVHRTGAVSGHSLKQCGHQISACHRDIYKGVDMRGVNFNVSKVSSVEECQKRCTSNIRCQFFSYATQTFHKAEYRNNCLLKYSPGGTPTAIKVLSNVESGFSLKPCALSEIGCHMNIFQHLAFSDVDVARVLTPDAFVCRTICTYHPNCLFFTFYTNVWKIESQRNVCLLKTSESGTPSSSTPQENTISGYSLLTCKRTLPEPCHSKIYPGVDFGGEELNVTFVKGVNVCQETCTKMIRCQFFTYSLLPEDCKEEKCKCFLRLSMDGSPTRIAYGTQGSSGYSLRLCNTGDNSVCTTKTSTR
Another series has as its system male C57BL/6J mice. Nature of the series: FeCl3-induced carotid artery thrombosis. The series is classed as in vivo, mouse. Conditions: 2 500 U/kg i.v., 10% FeCl3, 5 min and 10 min, vs PBS-treated group. An outline of the steps: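 Male C57BL/6J mice (6 weeks old, n=6–7) were given i.v. saline (100 µL; control), heparin sodium 2 500 U/kg, or test compound at 0.5 or 2 mg/kg, 5 min before induction, under anaesthesia. Filter paper with 10% (w/v) FeCl3 was applied to the exposed left carotid artery for 30 s. Flow in the region of interest was followed by laser speckle perfusion imaging for 30 min, with images analysed at 5 and 10 min. Occlusion was scored as a red-to-blue change.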

In the next series the test system is acute IS patients. Conditions: ref Kim, 2019; Simão et al., 2017; cited from earlier work.
The target in series [6] is T3, activated factor XII (FXIIa) (UniProt P00748 20-372; P00748 373-615).
T3 sequence (looked up) 1: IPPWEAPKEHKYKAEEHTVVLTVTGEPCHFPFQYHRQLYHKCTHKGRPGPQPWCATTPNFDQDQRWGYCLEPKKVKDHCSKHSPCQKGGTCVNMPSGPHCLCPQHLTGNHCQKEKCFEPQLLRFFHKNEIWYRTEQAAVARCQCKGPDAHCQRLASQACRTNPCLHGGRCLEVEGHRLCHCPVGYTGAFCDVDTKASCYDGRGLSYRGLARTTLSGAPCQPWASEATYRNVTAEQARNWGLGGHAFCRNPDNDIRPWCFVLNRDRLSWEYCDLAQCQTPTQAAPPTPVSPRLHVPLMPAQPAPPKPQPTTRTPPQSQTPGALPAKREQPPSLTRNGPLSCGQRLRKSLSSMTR
T3 sequence (looked up) 2: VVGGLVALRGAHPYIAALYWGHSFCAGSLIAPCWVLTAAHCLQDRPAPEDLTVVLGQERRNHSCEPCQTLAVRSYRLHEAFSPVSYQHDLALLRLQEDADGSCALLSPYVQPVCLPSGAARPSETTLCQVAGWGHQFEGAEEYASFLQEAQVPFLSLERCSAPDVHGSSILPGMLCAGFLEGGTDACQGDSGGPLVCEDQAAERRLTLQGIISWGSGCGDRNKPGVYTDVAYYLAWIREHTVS
Description: SPR.

In series [7] the target is T4, plasma kallikrein (PK) (UniProt P03952 20-390; P03952 391-638). Nature of the series: SPR.
The target in series [8] is T3, activated factor XII (FXIIa). Nature of the series: cell-based or functional assay.
The target is the same in series [9]. Nature of the series: chromogenic enzyme inhibition assay.
The target in series [10] is T4, plasma kallikrein (PK). Nature of the series: chromogenic enzyme inhibition assay.

One may read the IC50 as the concentration that inhibits the measured activity by half. A high value points to lower potency. The term inhibition denotes the percentage by which the read-out fell short of the control. As a reminder, the Kd is a measure of binding affinity in units of concentration. A low value points to higher affinity. In general, Ki refers to a dissociation constant, usually derived from enzyme kinetics or from competition with a known ligand. A low value points to a stronger hold on the target.

No end group written: not given here.

T4 sequence (P03952 20-390, chain 1 of 2): as the sequence (P03952 20-390 partner limits assumed) above
T4 sequence (P03952 391-638, chain 2 of 2): as the sequence (P03952 391-638 limits assumed) above

For LSEEPE [LE6, Leu-Ser-Glu-Glu-Pro-Glu], the “toxic effects on proliferation” value (in series [1]; in the series with mouse splenocytes; with HEK 293T cells) was “no toxic effects” each time. For the same molecule, the bleeding time entry in the series on male C57BL/6 J mice (0.5 mg/kg i.v., 15 min before tail cut, n=6–7) is “without notably extending bleeding time”. In addition, the “bleeding time relative to heparin sodium” value with male C57BL/6 J mice (LE6 2 mg/kg i.v. vs heparin sodium 2 500 U/kg i.v.) was “approximately half that induced by the clinically anticoagulant heparin sodium”. Also, the IC50 was 71 µM against FXIIa [2] and about 71 µM against PK [5]. In addition, the inhibition at 285 µM at FXIIa [2] (read-out: inhibition rate of FXIIa) was determined as 88.6%. For the same molecule, the hemolysis entry with erythrocytes is on record as “no hemolytic side effects”. In addition, the kon on PK [3] (read-out: Ka (association rate constant)) amounted to 1790 M⁻¹ s⁻¹. Also, the results for the koff at PK [3] (read-out: Kd (dissociation rate constant)) and at FXIIa [4] were 0.0141 s⁻¹ and 0.118 s⁻¹, respectively.
As to heparin sodium, the “blood flow after FeCl3-induction” value in the series on male C57BL/6J mice is “increased blood flow at 5 min and 10 min”.
As to tissue plasminogen activator [tPA], the “efficacy in acute IS” value with acute IS patients is “efficacious when administered within 4.5 hours of stroke onset”.
As to LSEEPE [oligopeptide LE6 (Leu-Ser-Glu-Glu-Pro-Glu)], the results for the Kd (in [6]; in the series with plasma kallikrein (PK) [7]) were 46.4 µM and 7.88 µM, respectively. In addition, the “FXIIa activity on chromogenic substrate S-2302, IC50” value in series [8] amounted to 71 µM. For the same molecule, the figures for the Ki (in [9]; with plasma kallikrein (PK) [10]) were 6.37 µM and 44 µM, respectively.
